# Statin myotox sup – suppression of simvastatin myotoxicity; C2C12 myotubes + simvastatin, ATP luminescence, 48 h; scaled: DMSO 0, geranylgeraniol control 100; rescue of ATP level, % at 7.49 µM; actives 0.78% (n = 330,000); AID 602340;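 active = mean ATP rescue above about 67%, or every replicate alone reaching that limit, limit read from the data, passing the limit was not always enough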;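 note: myotubes were challenged with 10 µM simvastatin during compound exposure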
# ASAP1 GAP inh – inhibitors of human ASAP1 ArfGAP activity; Q9ULH1; ASAP1-stimulated ARF1 GTP hydrolysis, GDP FP detection; inhibition, % at 16.5 µM; actives 0.19% (n = 360,000); in the data active = inhibition above about 25%;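 note: 0% = vehicle with enzyme and substrate and 100% = no enzyme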
# Target sequence (Q9ULH1 325-724 limits assumed): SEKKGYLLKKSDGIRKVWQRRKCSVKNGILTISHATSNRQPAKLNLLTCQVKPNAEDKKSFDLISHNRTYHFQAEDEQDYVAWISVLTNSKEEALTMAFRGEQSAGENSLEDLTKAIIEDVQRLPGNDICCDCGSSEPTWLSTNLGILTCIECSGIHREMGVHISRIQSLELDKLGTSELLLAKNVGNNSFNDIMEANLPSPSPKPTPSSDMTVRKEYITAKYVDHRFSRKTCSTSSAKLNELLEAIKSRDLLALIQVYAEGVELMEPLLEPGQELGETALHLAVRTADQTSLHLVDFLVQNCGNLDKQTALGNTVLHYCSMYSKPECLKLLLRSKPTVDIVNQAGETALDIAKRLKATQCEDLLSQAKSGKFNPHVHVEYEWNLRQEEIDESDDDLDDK
# A3A deaminase – human APOBEC3A DNA deaminase inhibition | inhibition, % at 20 µM | actives 0.41% (n = 330,000) | P31941 | recombinant A3A, FAM/TAMRA ssDNA deamination fluorescence;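 active = at least 40% inhibition at 20 µM here, with at most 30% in a related deaminase screen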;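 note: plate controls were A3A with DMSO for no effect and wells lacking A3A enzyme for full effect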
# ARFGAP1 inh – rat ARFGAP1 inhibition | Q62848 | Arfgap1-stimulated ARF1 GTP hydrolysis, GDP FP detection | inhibition, % at 16.5 µM | actives 0.26% (n = 360,000);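 active = inhibition above a per-plate limit, mean inhibition of low control wells plus 3 SD, cut at about 25% in these data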;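 note: 0% = DMSO wells with enzyme and 100% = wells lacking Arfgap1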
# Target sequence (Q62848 1-136 limits assumed): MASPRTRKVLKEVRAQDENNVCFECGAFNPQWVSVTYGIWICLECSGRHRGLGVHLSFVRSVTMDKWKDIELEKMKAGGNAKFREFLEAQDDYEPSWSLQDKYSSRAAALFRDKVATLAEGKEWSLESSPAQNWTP
#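 Repeats: one replicate per compound; assay system: rat Arfgap1 catalytic domain, aa 1-136; times: enzyme reaction 120 min at 25 °C after 20 min preincubation; detection: FP of antibody-bound GDP Alexa 633 tracer, ex 620/em 688 nm; benchmarks: high control wells lacking Arfgap1, low control full reaction with DMSO; reagent: human ARF1(Δ1-17)-GTP substrate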
# A3G deaminase – inhibitors of human APOBEC3G DNA deaminase | Q9HC16 | recombinant A3G, ssDNA deamination FAM/TAMRA fluorescence | inhibition, % at 20 µM | actives 0.28% (n = 330,000);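 active = inhibition of at least 40% at 20 µM, with no more than 30% in the related APOBEC3A deaminase screen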;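 note: plate controls were DMSO wells with A3G for no effect and wells lacking A3G enzyme for full effect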
# SUMO Mot1 rescue – SUMOylation pathway inhibition by Mot1-301 growth rescue; S. cerevisiae Mot1-301 growth rescue, ATP luminescence, 38.5C; percent above DMSO median, 100 means doubled; growth rescue, % at 18.8 µM; actives 1% (n = 320,000); AID 2716;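 active = every valid replicate shows activation above 250% relative to neutral control wells; inactive = the rest, any valid replicate at or below 250%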;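 note: OY570 slx delta 5 strain wells were the positive control but not used for scaling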
# A3A conf – APOBEC3A (human) deaminase inhibition, confirmed | shares compounds with A3A deaminase | recombinant A3A, ssDNA deaminase UDG fluorescence assay | inhibition, % at 20 µM | actives 63% (n = 1,400) | AID 493151;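 active = inhibition reaching a set limit, 80% of the first screen's cutoff, at 20 µM in any replicate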;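 note: plate controls were DMSO wells with A3A for no effect and wells lacking A3A enzyme for full effect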
# UDG A3A counter – counter-screen for APOBEC3A inhibitors: UDG. shares compounds with A3A deaminase. 1,000 tested, under 10 active. inhibition, % at 20 µM. UDG counterscreen, FAM/TAMRA uracil oligo fluorescence; call rule not given here
# * = called active by the depositor; nt = not tested or not shown. Compounds with a hit are over-represented: about 2.1% of the library has one in this group of screens.
SMILES,Statin myotox sup,ASAP1 GAP inh,A3A deaminase,ARFGAP1 inh,A3G deaminase,SUMO Mot1 rescue,A3A conf,UDG A3A counter
CCn1c(-c2ccccc2Cl)nn(CC(=O)Nc2ccc(OC)cc2)c1=S,6,5,-4,-1,-6,1,nt,nt
Nc1ccc2oc(CCc3ccccc3)nc2c1,nt,nt,60*,nt,-4,67,-7,-2
CCCNCC1C(Oc2ccc(Cl)cc2Cl)C(=O)N1c1cccc(C)c1C (centres undefined),nt,8,-2,6,-4,-19,nt,nt
CCN1C(N(C)CCc2cccs2)=N[C@@H](c2ccccc2)C(C(=O)OC)=C1C,-14,-4,52*,-14,22,-3,52*,-2
COc1ccc(S(=O)(=O)N2C[C@@H](O)COC[C@H]3O[C@@H](CC(=O)NCCCN4CCOCC4)CC[C@@H]32)cc1,-1,nt,nt,nt,nt,nt,nt,nt
CC1=CC(C)C(CN(CCC[N+](C)(C)C)C(=O)Nc2ccccc2)C(C)C1 (centres undefined),nt,-2,58*,-14,25,10,28*,-2
O=C(c1ccc(Cl)c([N+](=O)[O-])c1)N(Cc1ccc(F)cc1)C1CCS(=O)(=O)C1 (centres undefined),nt,-7,0,0,0,-4,nt,nt
CN(C)c1cccc(C(=O)OCc2cc(=O)oc3cc(O)ccc23)c1,nt,3,74*,7,19,-13,75*,-2
Cc1ccc(N2C(=O)c3cccc4c([N+](=O)[O-])ccc(c34)C2=O)c2cccnc12,-26,-5,-3,8,-5,8,nt,nt
CN1CCN(C(=O)C[C@@H]2CC[C@H]3[C@@H](COc4ccc(NC(=O)C5CCCCC5)cc4C(=O)N3C)O2)CC1,-12,nt,nt,nt,nt,nt,nt,nt
O=[N+]([O-])c1ccccc1/C=N/NC1=NCCN1,nt,1,50*,-10,19,-24,64*,5
COC(=O)C1=C(C)N(Cc2ccccc2C(F)(F)F)C(=NCc2cccc(C(F)(F)F)c2)NC1c1ccc(C(F)(F)F)cc1 (centres undefined),nt,6,nt,3,nt,nt,nt,nt
CCOC(=O)c1c(NC(=O)OC)sc2c1CCC2,1,-12,54*,6,-6,-13,-6,1
C[C@H](CO)N1C[C@H](C)[C@H](CN(C)Cc2ccccc2)Oc2ccc(NC(=O)c3ccncc3)cc2C1=O,-10,nt,nt,nt,nt,nt,nt,nt
CN1/C(=C/c2cccc[n+]2C)Sc2ccccc21,-116,1,62*,-11,21,-24,87*,-1
O=C(Oc1ccc2c(c1)OCO2)c1cc2c(s1)CCC2,-6,9,62*,3,29,-9,79*,nt
CO[C@@H]1CN(C)C(=O)c2cc(NS(=O)(=O)CC(F)(F)F)ccc2OC[C@H](C)N(C(=O)c2ccc3c(c2)OCO3)C[C@@H]1C,2,nt,nt,nt,nt,nt,nt,nt
CSc1cccc(NC(=O)C2CC(=O)N(Cc3ccccc3)C2)c1 (centres undefined),1,-8,52*,-3,28,1,-1,nt
COc1cc2c(cc1/C=C/C(=O)O)OC(C)C2 (centres undefined),1,-4,1,3,-2,-5,nt,nt
CN1CCC(N(C)S(=O)(=O)c2ccc(NC(=O)c3ccc(S(=O)(=O)N(C)C)cc3)cc2)CC1,2,4,47*,4,1,11,39*,-3
CCOC(=O)N1CCC(NC(=O)c2ccccc2C(=O)O)CC1,-6,-2,1,-3,-4,-17,nt,nt
COc1ccccc1NC(=O)N[C@@H]1CC[C@H](CC(=O)N[C@@H](C)c2ccccc2)O[C@@H]1CO,21,nt,nt,nt,nt,nt,nt,nt
CC(C)(C)OC(=O)N1CC(O)CC1C(=O)OCC(=O)c1ccccc1 (centres undefined),12,3,2,3,0,-2,nt,nt
O=C(NCCCO)c1cc([N+](=O)[O-])cc2c1C=Cc1ccccc1O2,1,2,47*,-2,6,9,20,nt
COc1ccc(NC(=O)/C=C/c2cccc(Br)c2)cn1,-3,-4,41*,6,-7,19,15*,1
SMILES,Statin myotox sup,ASAP1 GAP inh,A3A deaminase,ARFGAP1 inh,A3G deaminase,SUMO Mot1 rescue,A3A conf,UDG A3A counter
CCn1c(C)[n+](CC)c2ccc(S(=O)(=O)NC)cc21,2,8,76*,12,21,152,49*,-2
CC[n+]1c(C)n(C)c2cc(S(=O)(=O)N(C)C)ccc21,nt,-9,82*,-3,19,14,77*,-2
C#CCn1cc(/C=N/NC(=O)COc2cccc3cccnc23)c2ccccc21,nt,20,65*,7,12,27,47*,-2
CCN1CCN(S(=O)(=O)c2ccc(Cl)c(C(=O)Nc3ccccc3N3CCOCC3)c2)CC1,5,6,53*,8,4,nt,57*,-1
Cc1nnc(NC(=O)C(C)Sc2nncn2C)s1 (centres undefined),7,-2,69*,9,-3,1,-8,-3
Cc1cc(C(=O)Nc2cccc3c2O[C@@H](CN(C)Cc2ccc(-c4ccccc4)cc2)[C@H](C)CN([C@H](C)CO)C3=O)n(C)n1,-14,nt,nt,nt,nt,nt,nt,nt
CCN(CC)C(=O)Cn1c(C)c(/C=C/c2cc[n+](C)cc2)c2ccccc21,3,8,64*,2,17,2,62*,-5
O=C(NCC[C@H]1CC[C@@H](NC(=O)C2CCCC2)[C@H](CO)O1)Nc1ccc(Cl)cc1,-3,nt,nt,nt,nt,nt,nt,nt
O=C(Nc1ccc(Cl)cc1)c1ccc2c(=O)n3c(nc2c1)CCCCC3,-7,0,52*,7,11,nt,-4,nt
N#Cc1cccc(-c2ccc3c(c2)[C@H]2[C@H](CCN2S(=O)(=O)c2ccccc2F)[C@@H](CO)N3)c1,14,nt,nt,nt,nt,nt,nt,nt
O=C(C[C@@H]1CC[C@H]2[C@@H](COC[C@H](O)CN2S(=O)(=O)c2ccccc2)O1)NCc1ccc(-c2ccccc2)cc1,1,nt,nt,nt,nt,nt,nt,nt
COC(=O)CCC(=O)OC1(C)C(=O)C=C2C=C(C3CC3)N(C3CCCCC3)C=C2C1=O (centres undefined),5,11,48*,10,-9,-4,-5,-2
O=C(COc1ccc(Cl)cc1)OCC(=O)N1CCCC1,0,-4,55*,7,-4,19,-1,3
O=C(O)c1ccc(COc2ccc(/C=N/NC(=O)c3cccs3)cc2)cc1,nt,nt,51*,nt,17,4,4,nt
